The values below come from ChEMBL document CHEMBL2163314, “Potent aminocyclitol glucocerebrosidase inhibitors are subnanomolar pharmacological chaperones for treating gaucher disease” (J Med Chem, 2012).

In this assay the target is T1, Lysosomal acid glucosylceramidase (Homo sapiens, UniProt P04062).
T1 sequence (P04062 whole entry): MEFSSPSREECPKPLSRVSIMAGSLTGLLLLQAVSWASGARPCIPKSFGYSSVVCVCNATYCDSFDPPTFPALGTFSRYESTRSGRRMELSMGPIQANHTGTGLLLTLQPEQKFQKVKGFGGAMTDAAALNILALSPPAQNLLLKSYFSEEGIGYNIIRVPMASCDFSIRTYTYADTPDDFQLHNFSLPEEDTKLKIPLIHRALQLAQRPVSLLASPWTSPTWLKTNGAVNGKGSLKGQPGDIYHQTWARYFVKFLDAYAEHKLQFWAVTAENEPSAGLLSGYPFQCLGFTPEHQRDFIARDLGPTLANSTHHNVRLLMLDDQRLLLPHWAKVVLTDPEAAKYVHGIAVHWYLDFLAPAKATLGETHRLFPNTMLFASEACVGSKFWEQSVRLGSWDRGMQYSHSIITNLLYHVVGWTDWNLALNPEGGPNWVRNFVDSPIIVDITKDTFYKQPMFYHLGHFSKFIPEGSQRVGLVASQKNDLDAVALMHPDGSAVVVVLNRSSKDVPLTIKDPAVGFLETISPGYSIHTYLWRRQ
As to the kind of experiment: Inhibition of lysosomal beta-glucosidase in human fibroblast using 4-methylumbelliferyl-beta-D-glucopyranoside as substrate preincubated for 24 hrs before substrate addition measured after 2 hrs by fluorometry. The procedure, abridged:
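Wild-type human fibroblasts (DMEM, 10% FBS; passages 14–30) plated overnight, then compound in fresh medium for 24 h at 37 °C, 5% CO2. Intact washed monolayers given PBS plus 200 mM acetate pH 4.0 and 5 mM 4-MU-β-glucoside, 37 °C for 2 h. Stopped by lysis in glycine/NaOH pH 10.6. Fluorescence at 355/460 nm; triplicate.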

In general, IC50 refers to the concentration that inhibits the measured activity by half. Take `CCCCCCCCCN[C@H]1[C@H](O)[C@@H](O)[C@H](O)[C@@H](O)[C@H]1OCCCCCCCCC.Cl`: the concentration for half-maximal inhibition (IC50) was determined as 4.3 nM.
